Test results taken from ChEMBL document CHEMBL1139305, “Design, synthesis and pharmacological screening of novel antihypertensive agents using hybrid approach” (Bioorg Med Chem, 2009).
In brackets after ≈: the same amount, converted by molar mass. Activity calls are given as the source filed them. The calls are words filed in the database; no cut-off is given here.

How the values were obtained:
Rattus norvegicus [1] = experiment: Cardiovascular effect in anaesthetized Wistar rat assessed as mean arterial pressure at 40 mg/kg, ip after 45 mins; type: functional, Artery; details: route intraperitoneal
Method in brief: (§1)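 Adult normotensive Wistar rats (250–300 g) under thiopental (60 mg/kg ip). Right carotid artery cannulated with a heparinised catheter (20 IU/mL in saline, flushed every 30 min) connected to a pressure transducer. Measurement began one hour after surgery. Compound given ip at 40 mg/kg in 0.5% methyl cellulose, with mean arterial pressure read at 0, 15, 30, 45 and 60 min.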

Rattus norvegicus [2] = experiment: Effect on heart rate in anesthetized Wistar rat assessed as number of Q-T-intervals at 40 mg/kg, ip after 30 mins by electrocardiography; type: functional; details: route intraperitoneal
Method in brief: (§2)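 Wistar rats (250–300 g) anaesthetised with thiopental 60 mg/kg ip, then given compound ip at 40 mg/kg in 0.5% aqueous methyl cellulose. ECG recorded by transducer, with heart rate (beats/min) and P–Q, QRS and Q–T intervals (ms) taken at 0, 15, 30, 45 and 60 min after dosing.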

Rattus norvegicus [3] = experiment: Effect on heart rate in anesthetized Wistar rat assessed as number of Q-T-intervals at 40 mg/kg, ip after 15 mins by electrocardiography; type: functional; details: route intraperitoneal; method in brief: as §2
Rattus norvegicus [4] = experiment: Effect on heart rate in anesthetized Wistar rat assessed as number of Q-T-intervals at 40 mg/kg, ip after 45 mins by electrocardiography; type: functional; details: route intraperitoneal; method in brief: as §2
Rattus norvegicus [5] = experiment: Effect on heart rate in anesthetized Wistar rat assessed as number of beats per minutes at 40 mg/kg, ip after 60 mins by electrocardiography; type: functional; details: route intraperitoneal; method in brief: as §2
Rattus norvegicus [6] = experiment: Effect on heart rate in anesthetized Wistar rat assessed as number of P-Q-intervals at 40 mg/kg, ip after 15 mins by electrocardiography; type: functional; details: route intraperitoneal; method in brief: as §2
Rattus norvegicus [7] = experiment: Effect on heart rate in anesthetized Wistar rat assessed as number of Q-T-intervals at 40 mg/kg, ip after 60 mins by electrocardiography; type: functional; details: route intraperitoneal; method in brief: as §2
Rattus norvegicus [8] = experiment: Effect on heart rate in anesthetized Wistar rat assessed as number of beats per minutes at 40 mg/kg, ip after 15 mins by electrocardiography; type: functional; details: route intraperitoneal; method in brief: as §2
Rattus norvegicus [9] = experiment: Effect on heart rate in anesthetized Wistar rat assessed as number of QRS complex at 40 mg/kg, ip after 30 mins by electrocardiography; type: functional; details: route intraperitoneal; method in brief: as §2
Rattus norvegicus [10] = experiment: Cardiovascular effect in anaesthetized Wistar rat assessed as mean arterial pressure at 40 mg/kg, ip after 60 mins; type: functional, Artery; details: route intraperitoneal; method in brief: as §1
Rattus norvegicus [11] = experiment: Effect on heart rate in anesthetized Wistar rat assessed as number of beats per minutes at 40 mg/kg, ip after 30 mins by electrocardiography; type: functional; details: route intraperitoneal; method in brief: as §2
Rattus norvegicus [12] = experiment: Vasorelaxation activity […] assessed as inhibition of norepinephrine-induced contraction of aorta ring at 0.1 mg/ml; type: functional
Method in brief: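 Isolated Wistar rat aorta rings in physiological salt solution at 37 °C, gassed 95% O2/5% CO2, isometric tension, 60 min equilibration. After contraction plateau, test compound (0.1 mg/mL) added cumulatively; EC50 (g/mL) derived from cumulative concentration–response curves against norepinephrine.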

Rattus norvegicus [13] = experiment: Effect on heart rate in anesthetized Wistar rat assessed as number of QRS complex at 40 mg/kg, ip after 45 mins by electrocardiography; type: functional; details: route intraperitoneal; method in brief: as §2
Rattus norvegicus [14] = experiment: Effect on heart rate in anesthetized Wistar rat assessed as number of P-Q-intervals at 40 mg/kg, ip after 30 mins by electrocardiography; type: functional; details: route intraperitoneal; method in brief: as §2
Rattus norvegicus [15] = experiment: Effect on heart rate in anesthetized Wistar rat assessed as number of P-Q-intervals at 40 mg/kg, ip after 45 mins by electrocardiography; type: functional; details: route intraperitoneal; method in brief: as §2
Rattus norvegicus [16] = experiment: Effect on heart rate in anesthetized Wistar rat assessed as number of beats per minutes at 40 mg/kg, ip after 45 mins by electrocardiography; type: functional; details: route intraperitoneal; method in brief: as §2
Rattus norvegicus [17] = experiment: Effect on heart rate in anesthetized Wistar rat assessed as number of QRS complex at 40 mg/kg, ip after 60 mins by electrocardiography; type: functional; details: route intraperitoneal; method in brief: as §2
Rattus norvegicus [18] = experiment: Cardiovascular effect in anaesthetized Wistar rat assessed as mean arterial pressure at 40 mg/kg, ip after 30 mins; type: functional, Artery; details: route intraperitoneal; method in brief: as §1
Rattus norvegicus [19] = experiment: Antiarrhythmic activity in anaesthetized Wistar rat assessed as decrease in BaCl2-induced cardiac rhythm disturbance at 40 mg/kg, ip 60 mins before arrhythmogen challenge; type: functional, organism-based; set-up: dose 40 mg/kg; details: Heart
Method in brief: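 Rats (thiopental 60 mg/kg ip anaesthesia) given test compound ip at 40 mg/kg, suspended in 0.5% aqueous methyl cellulose, 60 min before iv barium chloride (32 mg/kg) to evoke arrhythmia. Scored by reduction of rhythm disturbances (premature ventricular beats, ventricular tachycardia, fibrillation) and mortality.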

Rattus norvegicus [20] = experiment: Effect on heart rate in anesthetized Wistar rat assessed as number of QRS complex at 40 mg/kg, ip after 15 mins by electrocardiography; type: functional; details: route intraperitoneal; method in brief: as §2
Rattus norvegicus [21] = experiment: Cardiovascular effect in anaesthetized Wistar rat assessed as mean arterial pressure at 40 mg/kg, ip after 15 mins; type: functional, Artery; details: route intraperitoneal; method in brief: as §1
Rattus norvegicus [22] = experiment: Effect on heart rate in anesthetized Wistar rat assessed as number of P-Q-intervals at 40 mg/kg, ip after 60 mins by electrocardiography; type: functional; details: route intraperitoneal; method in brief: as §2
Rattus norvegicus [23] = species on record: Rattus norvegicus; experiment: NO release in Wistar rat by Griess reagent assay in presence of L-cysteine relative to control

Compound | Activity (Rattus norvegicus [1]) [mmHg] | Activity (Rattus norvegicus [2]) | Activity (Rattus norvegicus [3]) | Activity (Rattus norvegicus [4]) | Activity (Rattus norvegicus [5]) | Activity (Rattus norvegicus [6]) | Activity (Rattus norvegicus [7]) | Activity (Rattus norvegicus [8]) | Activity (Rattus norvegicus [9]) | Activity (Rattus norvegicus [10]) [mmHg] | Activity (Rattus norvegicus [11]) | EC50 (Rattus norvegicus [12]) [µg/mL] | Activity (Rattus norvegicus [13]) | Activity (Rattus norvegicus [14]) | Activity (Rattus norvegicus [15]) | Activity (Rattus norvegicus [16]) | Activity (Rattus norvegicus [17]) | Activity (Rattus norvegicus [18]) [mmHg] | Activity (Rattus norvegicus [20]) | Activity (Rattus norvegicus [21]) [mmHg] | also measured
O=C(CO[N+](=O)[O-])NNC(=O)c1ccc(NCC(O)CN2C(=O)/C(=C/c3cccc([N+](=O)[O-])c3)S/C2=N/c2ccccc2)cc1 (centres undefined) | 85.87 | 72.4 | 71.4 | 71.8 | 315.86 | 57 | 70.4 | 318.61 | 22.4 | 90.29 | 295.46 | 141 (≈ 222 µM) | 21.8 | 57.8 | 56.2 | 302.16 | 20.4 | 85.08 | 21.4 | 87.32 | Activity (Rattus norvegicus [19]): inactive; Activity (Rattus norvegicus [22]): 55.6; % NO release (Rattus norvegicus [23]): 0.21%
CC(C)NCC(O)COc1ccc(CC(N)=O)cc1 (centres undefined) [ATENOLOL] | 65.24 |  |  |  |  |  |  |  |  | 69.93 |  |  |  |  |  |  |  | 63.44 |  | 79.01 | 
O=C(CO[N+](=O)[O-])NNC(=O)c1ccc(NCC(O)CN2C(=O)/C(=C/C=C/c3ccccc3)S/C2=N/c2ccccc2)cc1 (centres undefined) | 80.16 | 75.8 | 74.6 | 74.8 | 308.77 | 52.4 | 73.4 | 307.46 | 22.4 | 90.58 | 295.42 | 34.7 (≈ 56.2 µM) | 21.4 | 53.6 | 53.6 | 302.23 | 20.4 | 77.54 | 21 | 84.86 | Activity (Rattus norvegicus [22]): 52.4; % NO release (Rattus norvegicus [23]): 0.24%
O=C(CO[N+](=O)[O-])NNC(=O)c1ccc(NCC(O)CN2C(=O)/C(=C/c3ccc(F)cc3)S/C2=N/c2ccccc2)cc1 (centres undefined) | 80.53 | 68.6 | 67.8 | 68.2 | 300.39 | 51.7 | 66.4 | 300.28 | 23.6 | 85.23 | 289.83 | 49 (≈ 80.5 µM) | 23.2 | 52.2 | 52.4 | 294.11 | 22 | 78.92 | 22.8 | 84.89 | Activity (Rattus norvegicus [22]): 52.2; % NO release (Rattus norvegicus [23]): 0.23%
O=C(CO[N+](=O)[O-])NNC(=O)c1ccc(NCC(O)CN2C(=O)/C(=C/c3ccccc3)S/C2=N/c2ccccc2)cc1 (centres undefined) | 67.54 | 63.2 | 81.8 | 84.6 | 291.8 | 52.2 | 86.2 | 292.18 | 21.2 | 71.29 | 269.11 | 34.7 (≈ 58.7 µM) | 20.6 | 53.6 | 54.2 | 276.83 | 21.6 | 62.21 | 19.4 | 78.67 | Activity (Rattus norvegicus [19]): Active; Activity (Rattus norvegicus [22]): 55.4; % NO release (Rattus norvegicus [23]): 0.33%
COc1cc(/C=C2\S/C(=N/c3ccccc3)N(CC(O)CNc3ccc(C(=O)NNC(=O)CO[N+](=O)[O-])cc3)C2=O)cc(OC)c1OC (centres undefined) | 62.69 | 80.8 | 79.6 | 82.2 | 291.2 | 55 | 83.8 | 301.97 | 22 | 81.25 | 293.35 | 60.3 (≈ 88.5 µM) | 23.2 | 56.2 | 57.6 | 277.12 | 22.8 | 73.93 | 21.2 | 82.81 | Activity (Rattus norvegicus [22]): 54.8; % NO release (Rattus norvegicus [23]): 0.32%
O=C(CO[N+](=O)[O-])NNC(=O)c1ccc(NCC(O)CN2C(=O)/C(=C/c3ccc(O)cc3)S/C2=N/c2ccccc2)cc1 (centres undefined) | 63.34 | 76 | 74.8 | 77.2 | 278.31 | 55.2 | 74.4 | 290.03 | 21.4 | 77.31 | 272.68 | 32.4 (≈ 53.3 µM) | 22.4 | 56 | 56.2 | 258.51 | 20.6 | 68.96 | 20.4 | 79.52 | Activity (Rattus norvegicus [19]): Active; Activity (Rattus norvegicus [22]): 54.8; % NO release (Rattus norvegicus [23]): 0.3%
Cc1ccc(/C=C2\S/C(=N/c3ccccc3)N(CC(O)CNc3ccc(C(=O)NNC(=O)CO[N+](=O)[O-])cc3)C2=O)cc1 (centres undefined) | 72.21 | 73.4 | 72.8 | 74.8 | 297.59 | 49.6 | 72.2 | 303.44 | 23.6 | 88.93 | 291.92 | 28.2 (≈ 46.6 µM) | 24 | 51.2 | 52 | 279.98 | 22.8 | 79.16 | 23.2 | 91.1 | Activity (Rattus norvegicus [22]): 50.2; % NO release (Rattus norvegicus [23]): 0.27%
O=C(CO[N+](=O)[O-])NNC(=O)c1ccc(NCC(O)CN2C(=O)/C(=C/c3ccccc3O)S/C2=N/c2ccccc2)cc1 (centres undefined) | 64.32 | 74.4 | 73.2 | 75.4 | 294.57 | 51.4 | 72.8 | 298.24 | 22.4 | 76.24 | 291.85 | 45.7 (≈ 75.4 µM) | 23.4 | 54.2 | 54.6 | 279.28 | 20.8 | 72.44 | 21.2 | 82.91 | Activity (Rattus norvegicus [19]): Active; Activity (Rattus norvegicus [22]): 52.8; % NO release (Rattus norvegicus [23]): 0.29%
